Calls of active or inactive are those of the source. No cut-off for these calls is given here.

One series has as its system RAW264.7. The series can be described thus: Cytotoxicity against mouse RAW264.7 cells assessed as reduction in cell viability at 2 to 64 uM measured after 18 to 24 hrs by MTT assay relative to control. The conditions noted are these: raw264.7, 64 µM. Format: cell-based. In short, it runs like this:
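MTT assay: RAW264.7 cells seeded at 1.0–2.0×10^4 per well and exposed to peptide (2–64 µM) for 18–24 h at 37 °C in 5% CO2. MTT (0.5 mg/mL) added for 4 h, formazan dissolved in DMSO, read at 570 nm. At least three independent experiments with triplicate wells.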
On the technique in general: Formazan colour is commonly taken as a measure of viable cells.

Series [1] concerns Escherichia coli. Kind of series: Induction of cytoplasmic membrane depolarization in Escherichia coli ATCC 25922 assessed as fluorescence intensity at 4 uM up to 3000 secs by DiSC3-5 dye-based fluorescence spectrophotometric method. In short, it runs like this: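 Mid-log E. coli ATCC 25922 (OD600 0.05) loaded with 0.4 μM DiSC3-5 and 100 mM K+ in 5 mM HEPES pH 7.4 with 20 mM glucose until fluorescence stabilized. Peptide added in a 1-cm cuvette and fluorescence (ex 622, em 670 nm) recorded 0–3000 s. Triplicate, three biological replicates.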

The subject of series [2] is Staphylococcus aureus. The series can be described thus: Induction of morphological changes in Staphylococcus aureus ATCC 29213 assessed as tiny hole formation at MBD measured after 1 hr by transmission electron microscopic analysis. Format: functional, organism-based.
The test system of series [3] is Staphylococcus aureus. Kind of series: Bactericidal activity against Staphylococcus aureus ATCC 29213 assessed as reduction in bacterial growth at MBC measured within 30 mins by time-kill assay relative to control. More on the design: scale not given: the % may be the effect or the level left. Format: functional. The method in brief: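 Time-kill: cells at a final 0.5–1×10^5 CFU/mL were exposed to peptide at 1×MBC/MFC. Aliquots were removed at intervals to count survivors against an untreated control. Means of three independent experiments, each with three technical replicates.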

A further series deals with Lipopolysaccharide (LPS). The series can be described thus: Displacement of BODIPY-TR-cadaverine from Escherichia coli O111:B4 LPS at 16 uM after 1 hr by spectrofluorophotometric method relative to control. The method in brief: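 E. coli O111:B4 LPS (50 μg/mL) preloaded 4 h with BODIPY-TR-cadaverine (5 μg/mL) in 50 mM Tris, pH 7.4. Mixed 1:1 with peptide (1–64 µM series), 1 h at 37 °C, then fluorescence read. Expressed as %ΔF: 0% is probe with LPS and no peptide, 100% is probe with LPS plus 10 μg/mL polymyxin B. Three technical replicates.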

In series [4] the test system is Staphylococcus aureus. The series can be described thus: Disruption of plasma membrane integrity in Staphylococcus aureus ATCC 29213 at MBC measured after 30 mins using FITC-labeled compound by propidium iodide staining-based microscopic analysis. Format: organism-based. The method in brief: (§1)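 E. coli ATCC 25922 or S. aureus ATCC 29213 (OD600 0.2) incubated with FITC-labeled peptide at 1×MBC, 37 °C, 30 min. Cells washed, resuspended with PI (10 μg/mL) in PBS, smeared and imaged by superresolution microscopy using 488 and 535 nm filters for FITC and PI. Peptide-free cells served as controls. Three independent scans.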

Series [5] concerns Escherichia coli. Kind of series: Induction of outer membrane permeabilization in Escherichia coli ATCC 25922 at sub-MIC by NPN-dye based assay relative to control. The method in brief: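 Mid-log E. coli ATCC 25922 (OD600 0.2) preloaded 30 min with 10 μM NPN in 5 mM HEPES, pH 7.4, 5 mM glucose; cells mixed with equal volume of peptide solutions (1 to 64 μM). Fluorescence (ex 350, em 420 nm) read until plateau, background-subtracted, expressed as % NPN uptake relative to 10 μg/mL polymyxin B (100%). Three independent experiments, triplicate each.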

The test system of series [6] is Candida albicans. Kind of series: Antifungal activity against Candida albicans cgmcc2.2086 infected in C57BL/6 mouse model of keratitis assessed as reduction in clinical score at 1 to 5 mg/ml administered as topical eye drop every 5 mins for first 4 hrs and every 30 mins for next 7 hrs measured post-last dose. Format: functional, organism-based.
The subject of series [7] is Pseudomonas aeruginosa. The series can be described thus: Antibacterial activity against gentamicin-resistant Pseudomonas aeruginosa ATCC 27853 measured after 24 hrs. Format: functional, organism-based. In short, it runs like this: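 Broth microdilution modified from NCCLS. Mid-log bacteria at (0.5–1) × 10^5 CFU mL−1 in MHB, mixed with peptides serially diluted in 0.2% BSA. Incubated 24 h at 37 °C, read at A492. MIC taken as lowest concentration giving 95% growth inhibition. At least three independent experiments, each with three technical replicates.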

The test system of series [8] is Candida albicans. Kind of series: Antifungal activity against Candida albicans cgmcc2.2086 assessed as ratio of MIC95 in presence of CaCl2 to in absence of CaCl2. Format: functional. The method in brief: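 C. albicans cgmcc 2.2086, (0.5–1) × 10^3 CFU/mL final in MOPS-buffered RPMI 1640, with or without 2 mM CaCl2 (final). Peptide serially diluted in 0.2% BSA and mixed 1:1, 48 h at 28 °C. MIC is the lowest concentration inhibiting 95% of growth by A492. Three independent assays, each with three technical replicates.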

Series [9] relates to Staphylococcus aureus. The series can be described thus: Drug uptake in plasma membrane of Staphylococcus aureus ATCC 29213 at MBC measured after 30 mins using FITC-labeled compound by microscopic analysis. Format: ADME, organism-based. The note with it: in vivo, 0.5 h. In short, it runs like this:
as §1

For series [10], the system named is Escherichia coli. Kind of series: Bactericidal activity against Escherichia coli ATCC 25922 assessed as reduction in bacterial growth at MBC measured within 30 mins by time-kill assay relative to control. Details: scale not given: the % may be the effect or the level left. Format: functional. In short, it runs like this:
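Time-kill assay. Cells at a final 0.5–1 × 10^5 CFU mL−1 were exposed to peptide at 1×MBC. Aliquots were removed at different times to calculate the survival rate against an untreated control. Mean of three independent experiments, each with three technical replicates.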

Series [11] concerns Pseudomonas aeruginosa. The series can be described thus: Bactericidal activity against melittin-resistant Pseudomonas aeruginosa ATCC 27853 incubated for 24 hrs followed by replating on agar plate and measured after overnight incubation. Format: functional, organism-based.
Series [12] has as its system Candida albicans. The series can be described thus: Antifungal activity against Candida albicans cgmcc2.2086 infected in C57BL/6 mouse model of keratitis assessed as reduction in fungal colonies in eyeballs at 5 mg/ml administered as topical eye drop every 5 mins for first 4 hrs and every 30 mins for next 7 hrs measured post-last dose by agar plate method relative to control. Format: functional. Details: scale not given: the % may be the effect or the level left.

Series [13] deals with Staphylococcus aureus. Kind of series: Induction of morphological changes in Staphylococcus aureus ATCC 29213 at MBD measured after 1 hr by atomic force microscopic analysis. Format: functional, organism-based.
The test system of series [14] is Pseudomonas aeruginosa. Kind of series: Bactericidal activity against gentamicin-resistant Pseudomonas aeruginosa ATCC 27853 incubated for 24 hrs followed by replating on agar plate and measured after overnight incubation. Format: functional, organism-based.
Series [15] concerns Staphylococcus aureus. The series can be described thus: Induction of morphological changes in Staphylococcus aureus ATCC 29213 assessed as appearance of intracellular empty areas at MBD measured after 1 hr by transmission electron microscopic analysis. Format: functional, organism-based.
For series [16], the system named is Staphylococcus aureus. The series can be described thus: Bactericidal activity against Staphylococcus aureus ATCC 29213 assessed as reduction in bacterial growth at MBC by time-kill assay. Format: functional, organism-based. In short, it runs like this:
(§2)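 Time-kill assay. E. coli ATCC 25922, S. aureus ATCC 29213 or C. albicans cgmcc 2.2086 at a final 0.5-1×10^5 CFU mL-1 treated at 1×MBC/MFC. Aliquots collected at different times to calculate survival, with an untreated control. Mean of three independent experiments, each with three technical replicates.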

Series [17] has as its system Escherichia coli. Kind of series: Bactericidal activity against Escherichia coli ATCC 25922 assessed as reduction in bacterial growth at MBC by time-kill assay. Format: functional, organism-based. In short, it runs like this:
as §2

For H-AARRILRWIFR-NH2, the Activity in the series on RAW264.7 was above 89.76%.
For H-AARIILRWRFR-NH2, the Flu intensity in the series with Escherichia coli [1] is reported as 3000 a.u. Also, the outcome in the series with Staphylococcus aureus [2], in the series with Staphylococcus aureus [4], in the series with Candida albicans [6], with Pseudomonas aeruginosa [7], in the series on Pseudomonas aeruginosa [11] and in the series on Staphylococcus aureus [13] was Active. The outcome in the series with Pseudomonas aeruginosa [14] and with Staphylococcus aureus [15] was Active. The Activity was 99.99% in the series with Staphylococcus aureus [3]; 99% with Lipopolysaccharide (LPS); 15% in the series on Escherichia coli [5]; 99.99% in the series with Escherichia coli [10]; “<=80%” in the series on Candida albicans [12]. Further, the Ratio in the series on Candida albicans [8] was 4. In addition, the Drug uptake entry in the series with Staphylococcus aureus [9] is reported as “Active”.
Consider `CC[C@H](C)[C@H](NC(=O)CN)C(=O)NCC(=O)N[C@@H](C)C(=O)N[C@H](C(=O)N[C@@H](CC(C)C)C(=O)N[C@@H](CCCCN)C(=O)N[C@H](C(=O)N[C@@H](CC(C)C)C(=O)N[C@H](C(=O)N[C@H](C(=O)NCC(=O)N[C@@H](CC(C)C)C(=O)N1CCC[C@H]1C(=O)N[C@@H](C)C(=O)N[C@@H](CC(C)C)C(=O)N[C@H](C(=O)N[C@@H](CO)C(=O)N[C@@H](Cc1c[nH]c2ccccc12)C(=O)N[C@H](C(=O)N[C@@H](CCCCN)C(=O)N[C@@H](CCCNC(=N)N)C(=O)N[C@@H](CCCCN)C(=O)N[C@@H](CCCNC(=N)N)C(=O)N[C@@H](CCC(N)=O)C(=O)N[C@@H](CCC(N)=O)C(N)=O)[C@@H](C)CC)[C@@H](C)CC)[C@@H](C)O)[C@@H](C)O)C(C)C)C(C)C` [MELITTIN], for which the outcome with Staphylococcus aureus [16] and with Escherichia coli [17] was Active.
